Paper PMC3578163 (Chemical research in toxicology, 2013)
Like-named read-outs stand apart in the source and are kept apart here.

What was measured:
[1] = system: DNA synthesis in cell culture; settings: cited from earlier work
hpol ι^26–446 [2] = molecular target: T1, hpol ι^26–446 (Homo sapiens, UniProt Q9UNA4); type: binding; settings: for Kd: read-out: Kd,DNA (polymerase binding to primer-template DNA)
T1 sequence (Q9UNA4 26-446): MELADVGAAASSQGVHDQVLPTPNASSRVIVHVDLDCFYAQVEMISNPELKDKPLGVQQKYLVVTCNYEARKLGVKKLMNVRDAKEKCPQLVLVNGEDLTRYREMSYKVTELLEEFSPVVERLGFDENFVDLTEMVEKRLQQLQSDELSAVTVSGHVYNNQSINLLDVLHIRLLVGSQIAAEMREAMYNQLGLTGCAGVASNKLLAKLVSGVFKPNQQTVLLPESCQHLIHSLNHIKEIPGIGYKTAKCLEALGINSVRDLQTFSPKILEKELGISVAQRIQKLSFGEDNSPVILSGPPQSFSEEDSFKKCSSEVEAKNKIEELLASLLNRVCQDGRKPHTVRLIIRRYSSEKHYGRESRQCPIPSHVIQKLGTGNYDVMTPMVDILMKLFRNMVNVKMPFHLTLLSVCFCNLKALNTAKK
In short: (§1)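 Recombinant human polymerase (His/GST-tagged, expressed in E. coli BL21(DE3), tags cleaved) titrated into 2 nM FAM-labelled 13/18-mer primer-template at 25 °C. Buffer: 50 mM HEPES pH 7.5, 10 mM KOAc, 10 mM MgCl₂, 0.1 mM ZnCl₂, 0.1 mM EDTA, 10% DMSO, 0.1 mg/mL BSA. MK886 at 0–250 μM, with DMSO as control. Polarization read at ex 485/em 525 nm. Kd fitted with total DNA held constant.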

hpol κ^19–526 [3] = molecular target: T2, hpol κ^19–526 (Homo sapiens, UniProt Q9UBT6); type: binding; settings: for Kd: read-out: Kd,DNA (polymerase binding to primer-template DNA)
T2 sequence (Q9UBT6 19-526): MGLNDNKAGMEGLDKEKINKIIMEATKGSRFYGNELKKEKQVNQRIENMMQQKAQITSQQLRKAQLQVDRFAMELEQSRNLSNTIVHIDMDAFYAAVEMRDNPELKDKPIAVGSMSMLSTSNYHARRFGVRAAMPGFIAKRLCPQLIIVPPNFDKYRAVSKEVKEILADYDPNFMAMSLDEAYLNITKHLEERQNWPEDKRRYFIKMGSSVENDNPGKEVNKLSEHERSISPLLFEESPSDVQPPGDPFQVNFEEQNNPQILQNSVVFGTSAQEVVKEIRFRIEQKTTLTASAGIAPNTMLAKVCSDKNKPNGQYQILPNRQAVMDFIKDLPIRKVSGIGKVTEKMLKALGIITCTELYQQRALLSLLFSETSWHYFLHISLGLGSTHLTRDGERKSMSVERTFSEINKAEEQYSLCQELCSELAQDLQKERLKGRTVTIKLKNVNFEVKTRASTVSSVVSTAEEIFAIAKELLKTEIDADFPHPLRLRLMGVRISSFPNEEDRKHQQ
In short: as §1

[4] = system: peroxisome proliferator activated receptor alpha (PPARα); settings: FLAP-independent inhibition of PPARα; cited from earlier work
hpol ι^26–446 [5] = molecular target: T1, hpol ι^26–446; assay: polymerase-catalyzed primer extension; type: biochemical; settings: read-out: IC50 for inhibition of DNA polymerase activity; all four dNTPs 0.25 mM, MgCl2 5 mM; 20 nM enzyme, 200 nM DNA, 37 °C
COX1 = settings: read-out: IC50 value for COX1 inhibition; in vitro activity assays; cited from earlier work
hpol ι^26–446 [6] = molecular target: T1, hpol ι^26–446; type: biochemical; settings: for kcat: dTTP
In short: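 Tripartite substrate built by annealing an unlabelled 19-mer primer, a TAMRA-labelled 10-mer reporter and a BHQ2-labelled 29-mer template (1.4:1:1.5); 50 nM substrate used. Enzyme at 5 nM in 50 mM Tris-HCl pH 8.0, 0.01% Tween-20, 2 mM DTT, 40 mM KCl, 0.25 mM MnCl₂, 25 °C. Inhibitor or DMSO present; dTTP 1–200 μM. Fluorescence (ex 525/em 598 nm) read continuously up to 60 min. Linear-phase velocities fitted to a hyperbola.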

hpol ι^1–446 = molecular target: T3, hpol ι^1–446 (Homo sapiens, UniProt Q9UNA4); assay: polymerase-catalyzed primer extension; type: biochemical; settings: read-out: IC50 for inhibition of DNA polymerase activity; all four dNTPs 0.25 mM, MgCl2 5 mM; 20 nM enzyme, 200 nM DNA, 37 °C
T3 sequence (Q9UNA4 1-446): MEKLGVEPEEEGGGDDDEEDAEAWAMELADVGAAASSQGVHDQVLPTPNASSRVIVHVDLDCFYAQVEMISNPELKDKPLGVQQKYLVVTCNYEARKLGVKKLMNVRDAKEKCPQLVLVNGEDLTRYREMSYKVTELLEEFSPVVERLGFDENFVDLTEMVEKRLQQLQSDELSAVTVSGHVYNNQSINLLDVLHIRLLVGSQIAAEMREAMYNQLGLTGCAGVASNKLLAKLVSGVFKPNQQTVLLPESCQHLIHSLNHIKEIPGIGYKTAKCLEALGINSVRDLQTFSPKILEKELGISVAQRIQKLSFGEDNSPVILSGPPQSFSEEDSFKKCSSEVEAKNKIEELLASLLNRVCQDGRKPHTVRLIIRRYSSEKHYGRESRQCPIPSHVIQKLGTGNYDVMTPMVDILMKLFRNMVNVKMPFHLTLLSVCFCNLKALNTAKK

hpol κ^19–526 [7] = molecular target: T2, hpol κ^19–526; assay: polymerase-catalyzed primer extension; type: biochemical; settings: read-out: IC50 for inhibition of DNA polymerase activity; five-minute time point; all four dNTPs 0.25 mM, MgCl2 5 mM; 20 nM enzyme, 200 nM DNA, 37 °C

In the case of `CC(C)c1ccc2c(c1)c(SC(C)(C)C)c(CC(C)(C)C(=O)O)n2Cc1ccc(Cl)cc1` [MK886, 3-[1-(4-chlorobenzyl)-3-t-butyl-thio-5-isoproylindol-2-yl]-2,2-dimethylpropanoic acid], the “concentration at which DNA synthesis/replication is inhibited” value [1] is listed as at least 1 µM, the “change in the affinity for DNA relative to the DMSO control” value (hpol ι^26–446 [2]; 10 μM MK886) is listed as “no observed change” and the “fold increase in the Kd,DNA” value (hpol ι^26–446 [2]; MK886 at or above 100 μM) is listed as over 2 fold. The Kd (hpol ι^26–446 [2]; 100 μM MK886) was 0.0188 ± 0.0027 µM, the Kd (hpol ι^26–446 [2]; 150 μM MK886) was 0.0164 ± 0.0021 µM and the Kd (hpol ι^26–446 [2]; 250 μM MK886) was 0.0388 ± 0.0171 µM. The “change in binding affinity for hpol κ relative to that observed for hpol ι^26–446” value (hpol κ^19–526 [3]; hpol κ vs hpol ι^26–446) was ~ 2 fold, the Kd (hpol κ^19–526 [3]; 25 μM MK886) was 0.026 ± 0.0091 µM and the Kd (hpol κ^19–526 [3]; 50 μM MK886) was 0.0241 ± 0.0094 µM. For the same compound, the Kd (hpol κ^19–526 [3]; 100 μM MK886) was 0.0313 ± 0.0121 µM, the Kd (hpol κ^19–526 [3]; 150 μM MK886) was 0.0704 ± 0.0157 µM and the Kd (hpol κ^19–526 [3]; 250 μM MK886) was 0.0679 ± 0.0171 µM. For the same compound, the “concentration at which apoptosis is induced” value [4] was “above 10 μM”, the IC50 (hpol ι^26–446 [5]) was 8.2 ± 0.6 µM and the IC50 (COX1) was 8 µM. The kcat (hpol ι^26–446 [6]; 20 μM MK886, fluorescence-based assay) was 0.0733 ± 0.0017 s⁻¹, the “Fold decrease in kcat/KM,dNTP” value (hpol ι^26–446 [6]; 20 μM MK886 vs no inhibitor) was 1.6 and the kcat (hpol ι^26–446 [6]; 40 μM MK886, fluorescence-based assay) was 0.0717 ± 0.0017 s⁻¹. The “Fold decrease in kcat/KM,dNTP” value (hpol ι^26–446 [6]; 40 μM MK886 vs no inhibitor) was 2.1, the kcat (hpol ι^26–446 [6]; 60 μM MK886, fluorescence-based assay) was 0.0683 ± 0.0033 s⁻¹ and the “Fold decrease in kcat/KM,dNTP” value (hpol ι^26–446 [6]; 60 μM MK886 vs no inhibitor) was 2.4. For the same compound, the “mechanism of inhibition of DNA polymerase activity” value (hpol ι^26–446 [6]; fluorescence-based assay, diminished kcat and increased KM,dNTP) was “mixed-type inhibition”, the IC50 (hpol ι^1–446) was 15.1 ± 2.1 µM and the IC50 (hpol κ^19–526 [7]) was 63.8 ± 1.7 µM.
